Assay results published in ChEMBL document CHEMBL4028879, “Structure-Activity Relationship Studies of Pyrimido[5,4-b]indoles as Selective Toll-Like Receptor 4 Ligands” (J Med Chem, 2017).

Legend:
[1] = Cytotoxicity against C57BL/6 mouse primary BMDC assessed as cell viability at 5 uM after 18 hrs by MTT assay relative to control; assay type: cell-based; conditions: primary BMDC (bone marrow-derived dendritic cells), read-out: Activity
[2] = molecular target: T1, Toll-like receptor 4 (Mus musculus) (UniProt Q9QUK6); test: Agonist activity at mouse TLR4 expressed in HEK293 blue cells assessed as induction of NF-kappaB activation-mediated SEAP production by measuring AUC after 20 to 24 hrs by colorimetric assay relative to N-cyclohexyl-2-(5-methyl-4-oxo-3-phenyl-4,5-dihydro-3H-pyrimido[5,4-b]indol-2-ylthio)acetamide; assay type: cell-based
T1 sequence (whole entry): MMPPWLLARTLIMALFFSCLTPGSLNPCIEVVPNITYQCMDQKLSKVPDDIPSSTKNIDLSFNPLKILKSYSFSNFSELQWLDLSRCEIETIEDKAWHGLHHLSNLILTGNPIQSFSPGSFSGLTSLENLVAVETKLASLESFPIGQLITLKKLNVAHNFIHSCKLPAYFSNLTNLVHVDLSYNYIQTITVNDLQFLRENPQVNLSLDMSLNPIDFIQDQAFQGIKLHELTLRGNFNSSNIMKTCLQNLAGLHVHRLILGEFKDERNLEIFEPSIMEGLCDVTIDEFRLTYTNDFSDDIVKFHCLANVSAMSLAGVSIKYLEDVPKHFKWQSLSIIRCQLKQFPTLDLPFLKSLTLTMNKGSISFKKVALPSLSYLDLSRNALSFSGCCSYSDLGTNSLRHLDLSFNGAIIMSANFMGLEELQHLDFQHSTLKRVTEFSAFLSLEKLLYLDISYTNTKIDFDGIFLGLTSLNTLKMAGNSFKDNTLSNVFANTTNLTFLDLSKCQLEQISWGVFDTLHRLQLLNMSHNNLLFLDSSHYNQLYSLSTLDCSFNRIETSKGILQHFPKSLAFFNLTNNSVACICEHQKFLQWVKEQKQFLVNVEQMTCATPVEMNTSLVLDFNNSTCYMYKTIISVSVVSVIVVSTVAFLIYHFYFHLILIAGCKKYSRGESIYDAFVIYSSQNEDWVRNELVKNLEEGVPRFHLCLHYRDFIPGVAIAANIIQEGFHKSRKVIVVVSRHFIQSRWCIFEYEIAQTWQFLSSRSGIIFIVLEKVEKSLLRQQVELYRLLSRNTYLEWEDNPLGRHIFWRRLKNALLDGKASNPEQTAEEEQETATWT

Toll-like receptor 4 [3] = molecular target: T2, Toll-like receptor 4 (Mus musculus, UniProt Q9QUK6); test: Agonist activity at mouse TLR4 expressed in HEK293 blue cells assessed as induction of NF-kappaB activation-mediated SEAP production after 20 to 24 hrs by colorimetric assay; assay type: cell-based
T2 sequence (Q9QUK6 whole entry): T1 sequence (whole entry)
Method in brief: (§1)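 HEK-Blue cells expressing human or mouse TLR4, 2.5 × 10⁴/well in DMEM with 10% FBS, pyruvate, glutamine and antibiotics. Graded doses from 20 mM DMSO stocks, final DMSO 0.05%. Supernatants harvested after 20–24 h; SEAP read by colorimetric substrate at 630 nm. EC50 taken as the concentration giving 50% of maximal activation. LPS 100 ng/mL served as positive control.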

Toll-like receptor 4 [4] = molecular target: T3, Toll-like receptor 4 (Homo sapiens, UniProt O00206); test: Agonist activity at human TLR4 expressed in HEK293 blue cells assessed as induction of NF-kappaB activation-mediated SEAP production after 20 to 24 hrs by colorimetric assay; assay type: cell-based; method in brief: as §1
T3 sequence (O00206 whole entry): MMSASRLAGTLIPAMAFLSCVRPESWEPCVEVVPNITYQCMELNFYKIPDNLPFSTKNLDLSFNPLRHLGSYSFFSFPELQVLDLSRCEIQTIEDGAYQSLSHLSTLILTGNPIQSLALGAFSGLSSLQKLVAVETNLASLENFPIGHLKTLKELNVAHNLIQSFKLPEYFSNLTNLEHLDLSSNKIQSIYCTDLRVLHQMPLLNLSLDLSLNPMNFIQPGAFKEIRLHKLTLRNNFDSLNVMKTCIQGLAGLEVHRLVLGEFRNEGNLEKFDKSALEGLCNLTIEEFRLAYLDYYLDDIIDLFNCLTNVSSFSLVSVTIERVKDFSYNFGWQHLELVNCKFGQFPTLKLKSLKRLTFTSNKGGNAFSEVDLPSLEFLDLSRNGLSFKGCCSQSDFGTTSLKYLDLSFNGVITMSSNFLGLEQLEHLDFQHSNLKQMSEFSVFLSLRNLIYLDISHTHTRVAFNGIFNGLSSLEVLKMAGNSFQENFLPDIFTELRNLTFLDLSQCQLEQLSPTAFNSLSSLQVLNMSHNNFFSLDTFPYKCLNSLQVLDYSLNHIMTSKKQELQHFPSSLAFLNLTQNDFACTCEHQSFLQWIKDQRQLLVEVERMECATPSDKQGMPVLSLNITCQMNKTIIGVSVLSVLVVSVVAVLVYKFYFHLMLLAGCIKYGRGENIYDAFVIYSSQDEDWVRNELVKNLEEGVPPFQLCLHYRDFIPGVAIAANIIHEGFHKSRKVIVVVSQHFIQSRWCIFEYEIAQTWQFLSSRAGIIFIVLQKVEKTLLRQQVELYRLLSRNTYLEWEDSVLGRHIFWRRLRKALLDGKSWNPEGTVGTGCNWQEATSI

[5] = molecular target: T1, Toll-like receptor 4 (Mus musculus); test: Agonist activity at TLR4 in C57BL/6 mouse primary BMDC assessed as induction of IL-6 release at 5 uM after 18 hrs by ELISA relative to N-cyclohexyl-2-(5-methyl-4-oxo-3-phenyl-4,5-dihydro-3H-pyrimido[5,4-b]indol-2-ylthio)acetamide
Toll-like receptor 4 [6] = molecular target: T3, Toll-like receptor 4; test: Agonist activity at human TLR4 expressed in HEK293 blue cells assessed as induction of NF-kappaB activation-mediated SEAP production by measuring AUC after 20 to 24 hrs by colorimetric assay relative to N-cyclohexyl-2-(5-methyl-4-oxo-3-phenyl-4,5-dihydro-3H-pyrimido[5,4-b]indol-2-ylthio)acetamide; assay type: cell-based

## Cn1ccc2nc(SCC(=O)NC3CCCCC3)n(-c3ccccc3)c(=O)c21
[1]
  viability at 18 h, 5 µM: 117%
[2]
  Activity: 5%
Toll-like receptor 4 [3]
  EC50: > 10 µM
Toll-like receptor 4 [4]
  EC50: > 10 µM
[5]
  Activity: 1%
Toll-like receptor 4 [6]
  Activity: 17%

## Cn1c2ccc(C#N)cc2c2nc(SCC(=O)NC3CCCCC3)n(-c3ccccc3)c(=O)c21
[1]
  viability at 18 h, 5 µM: 107%
[2]
  Activity: 14%
Toll-like receptor 4 [3]
  EC50: > 10 µM
Toll-like receptor 4 [4]
  EC50: > 10 µM
[5]
  Activity: 45%
Toll-like receptor 4 [6]
  Activity: 12%

## Cc1c(C)n(C)c2c(=O)n(-c3ccccc3)c(SCC(=O)NC3CCCCC3)nc12
[1]
  viability at 18 h, 5 µM: 100%
[2]
  Activity: 22%
Toll-like receptor 4 [3]
  EC50: > 10 µM
Toll-like receptor 4 [4]
  EC50: > 10 µM
[5]
  Activity: 81%
Toll-like receptor 4 [6]
  Activity: 12%

## Cn1c2ccccc2c2nc(S(=O)(=O)CC(=O)NC3CCCCC3)n(-c3ccccc3)c(=O)c21
[1]
  viability at 18 h, 5 µM: 50%
[2]
  Activity: 2%
Toll-like receptor 4 [3]
  EC50: > 10 µM
Toll-like receptor 4 [4]
  EC50: > 10 µM
[5]
  Activity: 0%
Toll-like receptor 4 [6]
  Activity: 16%

## O=C(CSc1nc2cc[nH]c2c(=O)n1-c1ccccc1)NC1CCCCC1
[1]
  viability at 18 h, 5 µM: 99%
[2]
  Activity: 4%
Toll-like receptor 4 [3]
  EC50: > 10 µM
Toll-like receptor 4 [4]
  EC50: > 10 µM
[5]
  Activity: 0%
Toll-like receptor 4 [6]
  Activity: 7%

## Cn1c2ccc(C#C[Si](C)(C)C)cc2c2nc(SCC(=O)NC3CCCCC3)n(-c3ccccc3)c(=O)c21
[1]
  viability at 18 h, 5 µM: 73%
[2]
  Activity: 85%
Toll-like receptor 4 [3]
  EC50: 3.3 µM
Toll-like receptor 4 [4]
  EC50: > 10 µM
[5]
  Activity: 78%
Toll-like receptor 4 [6]
  Activity: 87%

## Cn1c2ccccc2c2nc(NCC(=O)NC3CCCCC3)n(-c3ccccc3)c(=O)c21
[1]
  viability at 18 h, 5 µM: 113%
[2]
  Activity: 2%
Toll-like receptor 4 [3]
  EC50: > 10 µM
Toll-like receptor 4 [4]
  EC50: > 10 µM
[5]
  Activity: 1%
Toll-like receptor 4 [6]
  Activity: 10%

## Cn1c2ccc(I)cc2c2nc(SCC(=O)NC3CCCCC3)n(-c3ccccc3)c(=O)c21
[1]
  viability at 18 h, 5 µM: 75%
[2]
  Activity: 104%
Toll-like receptor 4 [3]
  EC50: 2.51 µM
Toll-like receptor 4 [4]
  EC50: 3.75 µM
[5]
  Activity: 74%
Toll-like receptor 4 [6]
  Activity: 204%

## Cn1c2ccc(NC(=O)CCC(=O)O)cc2c2nc(SCC(=O)NC3CCCCC3)n(-c3ccccc3)c(=O)c21
[1]
  viability at 18 h, 5 µM: 75%
[2]
  Activity: 3%
Toll-like receptor 4 [3]
  EC50: > 10 µM
Toll-like receptor 4 [4]
  EC50: > 10 µM
[5]
  Activity: 0%
Toll-like receptor 4 [6]
  Activity: 28%

## O=c1c2[nH]c3ccccc3c2nc(SCCCC2CCCCC2)n1-c1ccccc1
[1]
  viability at 18 h, 5 µM: 57%
[2]
  Activity: 1%
Toll-like receptor 4 [3]
  EC50: > 10 µM
Toll-like receptor 4 [4]
  EC50: > 10 µM
[5]
  Activity: 0%
Toll-like receptor 4 [6]
  Activity: 9%

## Cn1c2cc(Br)ccc2c2nc(SCC(=O)NC3CCCCC3)n(-c3ccccc3)c(=O)c21
[1]
  viability at 18 h, 5 µM: 93%
[2]
  Activity: 34%
Toll-like receptor 4 [3]
  EC50: 4.89 µM
Toll-like receptor 4 [4]
  EC50: > 10 µM
[5]
  Activity: 73%
Toll-like receptor 4 [6]
  Activity: 40%

## Cn1c2ccc(-c3ccc(-c4ccccc4)cc3)cc2c2nc(SCC(=O)NC3CCCCC3)n(-c3ccccc3)c(=O)c21
[1]
  viability at 18 h, 5 µM: 23%
[2]
  Activity: 1%
Toll-like receptor 4 [3]
  EC50: > 10 µM
Toll-like receptor 4 [4]
  EC50: > 10 µM
[5]
  Activity: 0%
Toll-like receptor 4 [6]
  Activity: 31%

## CCCCCCCC(=O)Nc1ccc2c(c1)c1nc(SCC(=O)NC3CCCCC3)n(-c3ccccc3)c(=O)c1n2C
[1]
  viability at 18 h, 5 µM: 35%
[2]
  Activity: 1%
Toll-like receptor 4 [3]
  EC50: > 10 µM
Toll-like receptor 4 [4]
  EC50: > 10 µM
[5]
  Activity: 0%
Toll-like receptor 4 [6]
  Activity: 15%

## O=C(CSc1nc2c3c([nH]c2c(=O)n1-c1ccccc1)CCCCC3)NC1CCCCC1
[1]
  viability at 18 h, 5 µM: 84%
[2]
  Activity: 82%
Toll-like receptor 4 [3]
  EC50: 2.83 µM
Toll-like receptor 4 [4]
  EC50: 7.42 µM
[5]
  Activity: 115%
Toll-like receptor 4 [6]
  Activity: 137%

## Cn1c2ccc(Br)cc2c2nc(SCC(=O)NC3CCCCC3)n(-c3ccccc3)c(=O)c21
[1]
  viability at 18 h, 5 µM: 63%
[2]
  Activity: 103%
Toll-like receptor 4 [3]
  EC50: 2.45 µM
Toll-like receptor 4 [4]
  EC50: 3.58 µM
[5]
  Activity: 120%
Toll-like receptor 4 [6]
  Activity: 159%

## Cn1c2ccc(NC(=O)c3ccccc3)cc2c2nc(SCC(=O)NC3CCCCC3)n(-c3ccccc3)c(=O)c21
[1]
  viability at 18 h, 5 µM: 43%
[2]
  Activity: 2%
Toll-like receptor 4 [3]
  EC50: > 10 µM
Toll-like receptor 4 [4]
  EC50: > 10 µM
[5]
  Activity: 7%
Toll-like receptor 4 [6]
  Activity: 26%

## Cn1c2ccc(-c3cccc4ccccc34)cc2c2nc(SCC(=O)NC3CCCCC3)n(-c3ccccc3)c(=O)c21
[1]
  viability at 18 h, 5 µM: 102%
[2]
  Activity: 38%
Toll-like receptor 4 [3]
  EC50: 2.58 µM
Toll-like receptor 4 [4]
  EC50: 2.12 µM
[5]
  Activity: 80%
Toll-like receptor 4 [6]
  Activity: 72%

## Cn1c2ccccc2c2nc(NCCC(=O)NC3CCCCC3)n(-c3ccccc3)c(=O)c21
[1]
  viability at 18 h, 5 µM: 92%
[2]
  Activity: 2%
Toll-like receptor 4 [3]
  EC50: > 10 µM
Toll-like receptor 4 [4]
  EC50: > 10 µM
[5]
  Activity: 0%
Toll-like receptor 4 [6]
  Activity: 8%

## O=C(CCSc1nc2c([nH]c3ccccc32)c(=O)n1-c1ccccc1)NC1CCCCC1
[1]
  viability at 18 h, 5 µM: 58%
[2]
  Activity: 3%
Toll-like receptor 4 [3]
  EC50: > 10 µM
Toll-like receptor 4 [4]
  EC50: > 10 µM
[5]
  Activity: 0%
Toll-like receptor 4 [6]
  Activity: 7%

## Cn1c2c(c3nc(SCC(=O)NC4CCCCC4)n(-c4ccccc4)c(=O)c31)CCCC2
[1]
  viability at 18 h, 5 µM: 106%
[2]
  Activity: 13%
Toll-like receptor 4 [3]
  EC50: > 10 µM
Toll-like receptor 4 [4]
  EC50: > 10 µM
[5]
  Activity: 65%
Toll-like receptor 4 [6]
  Activity: 8%

## O=C(CSc1nc2c3c([nH]c2c(=O)n1-c1ccccc1)CCCC3)NC1CCCCC1
[1]
  viability at 18 h, 5 µM: 91%
[2]
  Activity: 36%
Toll-like receptor 4 [3]
  EC50: 7.12 µM
Toll-like receptor 4 [4]
  EC50: > 10 µM
[5]
  Activity: 80%
Toll-like receptor 4 [6]
  Activity: 27%

## Cn1c2ccc(N)cc2c2nc(SCC(=O)NC3CCCCC3)n(-c3ccccc3)c(=O)c21
[1]
  viability at 18 h, 5 µM: 102%
[2]
  Activity: 3%
Toll-like receptor 4 [3]
  EC50: > 10 µM
Toll-like receptor 4 [4]
  EC50: > 10 µM
[5]
  Activity: 0%
Toll-like receptor 4 [6]
  Activity: 17%

## Cn1c2cc(C#N)ccc2c2nc(SCC(=O)NC3CCCCC3)n(-c3ccccc3)c(=O)c21
[1]
  viability at 18 h, 5 µM: 65%
[2]
  Activity: 6%
Toll-like receptor 4 [3]
  EC50: > 10 µM
Toll-like receptor 4 [4]
  EC50: > 10 µM
[5]
  Activity: 3%
Toll-like receptor 4 [6]
  Activity: 20%
